Ba/F3 V617F tox: reduced viability of JAK2V617F-dependent Ba/F3 cells, primary screen, JAK2V617F inhibitor project, cell-based, Ba/F3 EpoR-JAK2V617F, luminescence. ATP luminescence. 220,000 tested, 1.1% active. AID 1446, 2008. inhibition, % at 5.6 µM;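 active = inhibition above the campaign mean plus 3 SD over all tested compounds, cut at about 24% in these data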;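 note: cytokine-independent growth of Ba/F3 cells driven by EpoR plus mutant JAK2; 0% = DMSO-treated cells and 100% = JAK inhibitor I control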
bCat nuc transl: modulators of beta-catenin nuclear translocation, primary screen, imaging, HeLa cells, immunofluorescence, high-content. nuclear translocation activity, % at 5 µM. 190,000 tested, 0.3% active;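 active = nuclear translocation activity above 50% at 5 µM, with a well cell count of 50 or more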;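 note: per-cell ratio of nuclear to cytoplasmic median beta-catenin stain intensity; plate controls were DMSO negative control for no effect and GSK-3 inhibitor IX positive control for full effect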
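test system = HeLa cells, endogenous beta-catenin | dosing = single 5 µM dose plus 0.02–20 µM confirmation series | times = compound treatment 24 h, 37°C, 5% CO2 | technique = beta-catenin immunofluorescence imaging with DAPI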
MT stabilize HCS: microtubule stabilizers in HeLa cells, primary screen, imaging, high-content imaging; HeLa tubulin immunostaining HCS, 24 h; share of cells brighter than vehicle mean+2SD; % tubulin-high responders, % at 10 µM; 200,000 tested, 0.83% active;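 active = plate Z-score above 3 for both tubulin-high and condensed-nucleus cell shares, with cell loss under 80%, at 10 µM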;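 note: anti alpha tubulin signal scored within the nucleus-defined area of each cell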
BaF3 tox: parental Ba/F3 cell viability inhibition, counter-screen for JAK2V617F inhibitor project, murine pro-B, CellTiter-Glo luminescence; CellTiter-Glo ATP luminescence; inhibition, % at 5.6 µM; 220,000 tested, 1.1% active;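 active = inhibition above a per-campaign cutoff, the mean inhibition of all tested compounds plus 3 SD, cut at about 27% in these data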;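 note: 0% = DMSO wells and 100% = JAK Inhibitor I control wells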
Lmaj promast: Leishmania major promastigote growth inhibition, primary screen; inhibition, % at 10 µM; Leishmania major promastigotes, resazurin fluorescence viability; AID 1063, 2008; 200,000 tested, 9% active; in the data active = inhibition above about 50%;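 note: promastigotes grown with compound for 44 hours at 28 °C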
APP 5UTR inh: inhibitors of APP translation via 5'UTR reporter, primary screen, APP 5'UTR luciferase, SH-SY5Y cells. inhibition, % at 2 µM. SH-SY5Y APP 5'UTR-luciferase reporter, luminescence. 190,000 tested, 0.82% active;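 active = inhibition above a set limit, derived from the sample mean plus 3 SD, cut at about 45% in these data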
* = called active by the depositor; / = not tested or not shown. Sampled rows, rich in hits. Any-hit rate of the full collection: about 9.6%.

SMILES	Ba/F3 V617F tox	bCat nuc transl	MT stabilize HCS	BaF3 tox	Lmaj promast	APP 5UTR inh
O=C1CCC(C(=O)OCc2cc(=O)oc3ccc4ccccc4c23)=NN1	2	0	/	0	/	/
Cc1cc(C)c(S(=O)(=O)N2CCN(c3nc4c(c(=O)n(C)c(=O)n4C)n3C)CC2)c(C)c1	/	-1	/	/	/	/
CCOc1ccccc1-n1c(SCC(=O)N2CCCc3ccccc32)nnc1-c1cccnc1	-3	-2	3	-1	53*	-8
CCC(=NCCc1c(C)[nH]c2ccc(OC(F)(F)F)cc12)C1=C(O)CC(c2ccccc2)CC1=O (stereo not drawn)	-1	0	10	4	24	78*
COC(=O)c1sccc1N/N=C/c1cccc(OC)c1O	3	6	3	5	-7	-180
O=C(Nc1nnc(CSCc2ccccc2F)s1)c1cccc([N+](=O)[O-])c1	-5	-4	3	4	95*	-3
COc1ccc(-c2cc(C(F)F)n3ncc(C(=O)N4CCc5ccccc54)c3n2)cc1	-1	6	26*	5	29	87*
CCN(CC)S(=O)(=O)c1cccc(-c2n[nH]c(=S)n2/N=C/c2ccc(OC)cc2)c1	3	-1	2	10	-9	-1
CCOC(=O)/C(=N/Nc1ccc(C)cc1)S(=O)(=O)c1ccc(Cl)cc1	-1	1	3	6	1	63*
CCC1(CC)N=C(c2ccccc2)C(=S)N1	-1	/	3	4	1	15
Cc1oc(-c2cccs2)nc1CN1CCN(CCC(C)C)C(CCO)C1 (stereo not drawn)	-7	-1	2	0	84*	14
CCN1CCN(C(=O)CN(C)S(=O)(=O)c2ccc(OC)c(C)c2)CC1	-4	/	2	2	98*	4
O=C(c1cccs1)N1CCN(C2CCCCC2)CC1	1	-7	2	7	83*	-9
O=C1/C(=C/c2cccnc2)Sc2ccccc21	4	-1	4	6	83*	1
CCOc1ccc(-n2c(=O)c3ccccc3c3ccccc3c2=O)cc1	-2	1	/	0	/	/
COc1ccc(CN2CCN(CC=C(C)C)C(CCO)C2)cc1Cn1cccn1 (stereo not drawn)	3	0	3	5	-1	6
CCOC(=O)N1CCC(N2CCCC(C(=O)c3cc(C)c(OC)c(C)c3)C2)CC1 (stereo not drawn)	1	-1	3	3	93*	-1
Cc1cc(C)n(-c2ccc(C(=O)N3CCC(CO)(Cc4ccccc4)CC3)cc2)n1	4	1	/	16	-1	-7
O=C(COC(=O)c1ccccc1C(=O)c1ccc(Cl)cc1)NC(c1ccccc1)c1ccccc1	5	0	6	8	8	-12
CN(Cc1ccccc1)C(=S)NC(=O)c1ccccc1	0	0	5	7	-8	23
O=C(c1cnc2n(c1=O)CCS2)N1CCN(c2ccccc2Cl)CC1	2	-1	4	-3	-6	-12
O=C(OCCN1C(=O)c2ccccc2C1=O)c1cc(S(=O)(=O)N2CCOCC2)ccc1Cl	-3	-4	7	1	4	16
CCN(CC)C(=O)CCSc1nnc(-c2ccco2)o1	1	3	2	7	-5	-10
O=C(/C=C/c1ccccc1)Nc1ccc(CN2CCOCC2)cc1	-3	-2	3	2	13	-36
O=C1NC2c3ccccc3C(=O)N2c2c1cnn2-c1ccccc1 (stereo not drawn)	0	-2	11*	4	5	-15
SMILES	Ba/F3 V617F tox	bCat nuc transl	MT stabilize HCS	BaF3 tox	Lmaj promast	APP 5UTR inh
Cc1cc(-n2cccn2)ccc1CN1CCN(C2CCCC2)C(CCO)C1 (stereo not drawn)	-1	3	4	5	64*	16
CCn1c(O)c(N=Nc2ccc3ccccc3n2)c2ccccc21	-4	0	/	0	/	/
COc1ccc(CNC(=O)COC(=O)/C=C/c2cccc(Br)c2)cc1OC	-1	-1	4	8	-5	-3
CCCc1cc(=O)[nH]c(SCC(=O)N2CCN(S(=O)(=O)c3ccc(Cl)cc3)CC2)n1	-2	/	1	5	67*	-7
Cc1ccc(C(=O)c2cccc(N)c2)cc1C	-1	0	2	7	-5	49*
COC(=O)C1=C(C)N(Cc2ccco2)C(=O)/C1=C\c1ccc(N(C)C)cc1	-3	-2	4	4	42	1
CC(C)(C)NCC(O)(c1ccc(Cl)cc1)c1ccc(Cl)cc1	-3	0	2	4	24	17
C=CCOC(=O)c1cc(-c2ccc(/C=C3\C(=O)NC(=O)C(C#N)=C3C)o2)ccc1Cl	-2	/	2	5	86*	20
Cc1cccc(C(=O)Nc2cccc(OC(=O)c3cccc(C)c3)c2)c1	0	-1	1	7	2	-51
COc1cc(OC)c(NC(=O)CCCn2c(=O)oc3ccccc32)cc1Cl	-4	-2	1	1	-1	-22
c1ccc(-c2nc(NCc3cccnc3)c3ccccc3n2)cc1	3	4	3	4	80*	-24
S=C(Nc1ccccc1)NC1CCN(Cc2ccccc2)CC1	-4	-2	4	-2	91*	0
Cc1ccc(C)c(NC(=O)Cn2nc(C)c3ccccc3c2=O)c1	/	2	/	/	/	/
CCN(CC)C1CCCCC1NS(=O)(=O)c1ccc(Cl)cc1 (stereo not drawn)	1	-4	5	6	-5	-4
CCOC(=O)/C(=C\c1ccc(C)cc1)NC(=O)c1ccccc1	1	0	1	3	2	10
CC(C)c1cc(N2CCN(C(=O)c3ccco3)CC2)n2c(nc3ccccc32)c1C#N	-1	2	2	3	52*	-7
O=C(CN(Cc1ccccc1)S(=O)(=O)c1ccc2c(c1)OCCO2)Nc1ccc2c(c1)OCCO2	-3	-2	6	0	13	5
CCCN(CCC)CCCNC(=S)Nc1ccc2nc(N3CCCC3)cc(C)c2c1	-1	1	3	1	87*	-14
O=C(N/N=C/c1sc(N2CCOCC2)nc1-c1ccccc1)c1ccccc1F	-4	0	/	1	/	/
COc1ccccc1NCCC(=O)OCC(=O)NC1CCCCCC1	-4	-2	4	6	-4	-17
CC(C)(C)c1ccc(OCC(=O)NCc2ccco2)cc1	-2	-7	8	1	71*	-2
CC(=O)Nc1ccc(N2C(C(C)=O)=NN(c3ccccc3)C2c2cccs2)cc1 (stereo not drawn)	-1	1	3	8	3	-1
CCN(CC)S(=O)(=O)c1ccc(Cl)c(NC(=O)COc2ccc(OC)cc2)c1	-4	2	3	2	-10	-10

Screening data as filed in PubChem BioAssay.
